Test [1] has as its target Tyrosine-protein kinase ABL (Homo sapiens, UniProt P00519+P42684). The experiment in a line: Inhibitory activity against v-abl tyrosine kinase. The test is classed as protein assay.
Test [2] concerns the target cAMP-dependent protein kinase alpha-catalytic subunit (Oryctolagus cuniculus, UniProt Q95J97). The experiment in a line: Inhibitory activity was determined against protein kinase A (PKA) of rabbit. A digest of the protocol: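 PKA from rabbit muscle, kemptide (0.1 mg/mL) as substrate; compounds in DMSO (1% final).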
Test [3] addresses Proto-oncogene tyrosine-protein kinase Src (Homo sapiens, UniProt P12931). Nature of the test: Inhibitory activity against c-src tyrosine kinase.
Another test deals with Protein kinase C (PKC). The experiment in a line: Inhibitory activity was determined against protein kinase C (PKC) from porcine brain. Also on record: species or system Sus scrofa.
The target in test [4] is T1, Platelet-derived growth factor receptor (Mus musculus, UniProt P05622+P26618). Nature of the test: (§1) Inhibition of PDGF-dependent autophosphorylation of PDGF-R in mouse BALB/c3T3 cells. The test is classed as functional, cell-based.
Test [5] is described as follows: Inhibition of BALB/MK mouse epidermal keratinocyte proliferation. The test is classed as functional. In a few lines:
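Mouse BALB/MK keratinocytes (EGF-dependent; kept in calcium-free DMEM/HAM's F12 1:1 with 5% FCS and EGF 5 ng/mL), 10^4 cells/well, seeded and incubated overnight. Serial dilutions added in DMSO (1% final), then 5-day incubation. Cell number by methylene blue staining.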

In test [6] the target is Epidermal growth factor receptor (Homo sapiens, UniProt P00533). Nature of the test: Inhibitory activity against recombinant tyrosine kinase EGF-R (EGF-R ICD).
Sequence of Epidermal growth factor receptor (P00533 whole entry): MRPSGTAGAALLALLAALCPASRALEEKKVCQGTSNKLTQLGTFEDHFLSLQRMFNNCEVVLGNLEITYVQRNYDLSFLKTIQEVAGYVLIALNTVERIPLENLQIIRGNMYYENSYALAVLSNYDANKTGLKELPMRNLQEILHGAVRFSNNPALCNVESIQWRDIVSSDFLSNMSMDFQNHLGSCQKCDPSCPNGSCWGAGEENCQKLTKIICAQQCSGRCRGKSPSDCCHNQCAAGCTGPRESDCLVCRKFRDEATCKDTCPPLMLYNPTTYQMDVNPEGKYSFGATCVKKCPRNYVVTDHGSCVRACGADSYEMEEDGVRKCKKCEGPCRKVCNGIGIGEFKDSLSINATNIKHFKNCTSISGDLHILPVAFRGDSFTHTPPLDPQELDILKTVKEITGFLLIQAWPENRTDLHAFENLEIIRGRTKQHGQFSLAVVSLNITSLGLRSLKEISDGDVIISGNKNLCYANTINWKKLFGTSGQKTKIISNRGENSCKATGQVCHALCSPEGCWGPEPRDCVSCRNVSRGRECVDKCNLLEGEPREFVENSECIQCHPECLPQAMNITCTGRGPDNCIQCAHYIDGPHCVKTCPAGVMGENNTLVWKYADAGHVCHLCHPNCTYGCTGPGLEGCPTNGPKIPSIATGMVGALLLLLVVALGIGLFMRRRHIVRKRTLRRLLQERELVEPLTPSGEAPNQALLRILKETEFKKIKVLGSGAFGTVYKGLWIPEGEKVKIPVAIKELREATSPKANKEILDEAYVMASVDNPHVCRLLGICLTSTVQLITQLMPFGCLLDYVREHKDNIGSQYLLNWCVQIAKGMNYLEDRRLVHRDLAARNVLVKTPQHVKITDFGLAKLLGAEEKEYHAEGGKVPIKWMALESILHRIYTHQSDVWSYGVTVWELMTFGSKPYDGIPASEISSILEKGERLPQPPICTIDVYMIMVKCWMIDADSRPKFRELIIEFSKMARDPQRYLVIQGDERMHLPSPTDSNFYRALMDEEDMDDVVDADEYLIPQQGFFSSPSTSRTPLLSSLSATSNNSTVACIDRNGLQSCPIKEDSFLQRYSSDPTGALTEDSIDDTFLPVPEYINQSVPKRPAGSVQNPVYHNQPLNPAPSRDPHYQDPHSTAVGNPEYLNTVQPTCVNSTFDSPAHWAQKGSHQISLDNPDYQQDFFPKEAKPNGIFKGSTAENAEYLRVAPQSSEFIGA
Test [7] concerns the target T1, Platelet-derived growth factor receptor. Described as §1. The format is functional, cell-based. A digest of the protocol:
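Confluent BALB/c 3T3 cells (collagen-coated wells, 3–5 days, no medium change) in DMEM with 1 mg/mL BSA; serially diluted compound for 2 h, then PDGF 50 ng/mL for 10 min. Cells were methanol-fixed, and phosphotyrosine was detected by ELISA (anti-pTyr 4G10, ABC-AP, p-nitrophenyl phosphate, 405 nm).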
This is another data set of the same source.

Sequence of Proto-oncogene tyrosine-protein kinase Src (P12931 2-536 limits assumed): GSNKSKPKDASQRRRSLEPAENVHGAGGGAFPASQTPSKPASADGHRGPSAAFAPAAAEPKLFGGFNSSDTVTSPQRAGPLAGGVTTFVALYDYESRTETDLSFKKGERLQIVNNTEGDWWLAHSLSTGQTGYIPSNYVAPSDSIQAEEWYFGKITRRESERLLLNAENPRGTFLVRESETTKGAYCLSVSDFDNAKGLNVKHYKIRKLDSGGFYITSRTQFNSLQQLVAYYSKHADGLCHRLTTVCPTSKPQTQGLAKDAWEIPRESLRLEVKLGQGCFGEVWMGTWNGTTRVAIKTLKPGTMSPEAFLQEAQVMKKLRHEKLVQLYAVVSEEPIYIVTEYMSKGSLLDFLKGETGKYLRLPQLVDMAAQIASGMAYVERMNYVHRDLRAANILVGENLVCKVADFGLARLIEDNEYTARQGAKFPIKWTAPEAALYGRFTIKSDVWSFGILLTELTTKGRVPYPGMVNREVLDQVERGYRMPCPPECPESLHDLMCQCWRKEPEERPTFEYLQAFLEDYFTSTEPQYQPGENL

Take `CN(c1ccccc1)c1cc2c(cc1N(C)c1ccccc1)C(=O)NC2=O`: the IC50 in test [1] is above 50 µM; in test [2], above 500 µM; in test [3], above 100 µM; against Protein kinase C (PKC) it was above 500 µM.

On to `CN1C(=O)c2cc(Nc3ccccc3)c(Nc3ccccc3)cc2C1=O`, for which the IC50 in test [4] was above 100 µM; in test [2], above 500 µM; against Protein kinase C (PKC), above 100 µM.

In the case of `O=C1NC(=O)c2cc(Nc3ccc(I)cc3)c(Nc3ccc(I)cc3)cc21`, the concentration for half-maximal inhibition (IC50) (in test [2]; at Protein kinase C (PKC)) was above 500 µM throughout.

Turning to `Cc1ccc(Nc2cc3c(cc2Nc2ccc(C)cc2)C(=O)NC3=O)cc1`, the IC50 was above 100 µM in test [4]; above 100 µM in test [1]; above 500 µM in test [2]; above 100 µM in test [3]; above 100 µM on Protein kinase C (PKC).

Regarding `O=C1c2cc(Nc3ccccc3)c(Nc3ccccc3)cc2C(=O)N1c1ccccc1`, the IC50 in test [4] is above 100 µM; in test [5] it was above 50 µM; in test [2], above 500 µM; on Protein kinase C (PKC) it was above 100 µM.

`O=C1NC(=O)c2cc(Nc3ccc(F)cc3)c(Nc3ccc(F)cc3)cc21` [CGP-53353]: the IC50 in test [4] was 100 µM; in test [1], above 50 µM; in test [2], above 500 µM; in test [3] it was 50 µM; on Protein kinase C (PKC) it was 32 µM.

Regarding `O=C1NC(=O)c2cc(NC3CCCCC3)c(NC3CCCCC3)cc21`, the IC50 in test [6] was above 50 µM; in test [1] it was above 50 µM; in test [2], above 500 µM; in test [3], above 50 µM; at Protein kinase C (PKC), above 100 µM.

Consider `O=C1NC(=O)c2cc(Nc3ccc(O)cc3)c(Nc3ccc(O)cc3)cc21`, for which the IC50 in test [1] was 12 µM; in test [2], above 500 µM; in test [3] it was 8 µM; against Protein kinase C (PKC), 75 µM.

Consider `O=C1NC(=O)C(c2c[nH]c3ccccc23)=C1c1c[nH]c2ccccc12` [RO-316233], for which the IC50 was 20 µM in test [1] and 0.19 µM at Protein kinase C (PKC).

In the case of `O=C1NC(=O)c2cc(Nc3ccc(-c4ccccc4)cc3)c(Nc3ccc(-c4ccccc4)cc3)cc21`, the IC50 in test [4] is above 100 µM; in test [2], above 500 µM; against Protein kinase C (PKC), above 500 µM.

Turning to `N#Cc1ccc(Nc2cc3c(cc2Nc2ccc(C#N)cc2)C(=O)NC3=O)cc1`, the IC50 in test [2] is above 500 µM; against Protein kinase C (PKC) it was above 100 µM.

In the case of `CCN(CC)c1ccc(Nc2cc3c(cc2Nc2ccc(N(CC)CC)cc2)C(=O)NC3=O)cc1`, the IC50 in test [1] is above 50 µM; in test [2], above 500 µM; in test [3], above 100 µM; at Protein kinase C (PKC), above 500 µM.

As for `CN(c1ccccc1)c1cc2c(cc1Nc1ccccc1)C(=O)NC2=O`, the IC50 in test [1] is above 50 µM; in test [2], above 500 µM; in test [3], 1 µM; against Protein kinase C (PKC), above 500 µM.

As for `COc1ccc(Nc2cc3c(cc2Nc2ccccc2)C(=O)NC3=O)cc1`, the IC50 in test [4] was above 100 µM; in test [1], above 100 µM; in test [2] it was above 500 µM; in test [3] it was 64 µM; on Protein kinase C (PKC) it was above 100 µM.

`CC(=O)N(c1ccccc1)c1cc2c(cc1Nc1ccccc1)C(=O)NC2=O`: the IC50 was above 100 µM in test [4], above 500 µM in test [2] and above 100 µM against Protein kinase C (PKC).

For `O=C1NC(=O)c2cc(Nc3ccccc3)c(Nc3ccccc3)cc21` [DAPH], the IC50 in test [1] was above 50 µM; in test [2], above 500 µM; in test [3] it was 16 µM; in test [7], 100 µM; at Protein kinase C (PKC), 80 µM.

Compound `O=C1NC(=O)c2c1c1c3ccccc3[nH]c1c1[nH]c3ccccc3c21` [STAUROSPORINE AGLYCON] gave an IC50 in test [2] above 10 µM.

Turning to `O=C1NC(=O)c2cc3c(cc21)N(c1ccccc1)CCN3c1ccccc1`, the IC50 was above 50 µM in test [1], above 500 µM in test [2], above 50 µM in test [3] and 270 µM at Protein kinase C (PKC).

In the case of `COc1ccc(Nc2cc3c(cc2Nc2ccc(OC)cc2)C(=O)NC3=O)cc1`, the IC50 was above 100 µM in test [4], above 50 µM in test [1], above 500 µM in test [2] and 460 µM against Protein kinase C (PKC).

With `COC(=O)c1cc(Nc2ccccc2)c(Nc2ccccc2)cc1C(=O)OC`, the IC50 (in test [2]; against Protein kinase C (PKC)) was above 500 µM throughout.

With `O=C1NC(=O)c2cc(Sc3ccccc3)c(Sc3ccccc3)cc21`, the IC50 in test [2] was above 500 µM; against Protein kinase C (PKC), above 50 µM.

Consider `COC(=O)c1cc(Nc2ccc(F)cc2)c(Nc2ccc(F)cc2)cc1C(=O)OC`, for which the half-maximal inhibitory concentration (IC50) (in test [2]; against Protein kinase C (PKC)) was above 500 µM in each case.

For orientation: IC50 means the concentration that gives 50% inhibition.
